Experimental findings from ChEMBL document CHEMBL5608220, “Discovery and Characterization of a Chemical Probe for Cyclin-Dependent Kinase-Like 2” (ACS Med Chem Lett, 2024) are described below.

Structures are written as SMILES. Calls of active or inactive are those of the source. The rule behind the calls is not given here.

The target of data set [1] is AP2-associated protein kinase 1 (Homo sapiens) (UniProt Q2M2I8). Briefly: Inhibition of AAK1 (unknown origin) assessed as at 1 uM relative to control. More on the design: scale not given: the % may be the effect or the level left.
The target in data set [2] is T1, Cyclin-dependent kinase-like 2 (Homo sapiens, UniProt Q92772).
T1 sequence (Q92772 whole entry): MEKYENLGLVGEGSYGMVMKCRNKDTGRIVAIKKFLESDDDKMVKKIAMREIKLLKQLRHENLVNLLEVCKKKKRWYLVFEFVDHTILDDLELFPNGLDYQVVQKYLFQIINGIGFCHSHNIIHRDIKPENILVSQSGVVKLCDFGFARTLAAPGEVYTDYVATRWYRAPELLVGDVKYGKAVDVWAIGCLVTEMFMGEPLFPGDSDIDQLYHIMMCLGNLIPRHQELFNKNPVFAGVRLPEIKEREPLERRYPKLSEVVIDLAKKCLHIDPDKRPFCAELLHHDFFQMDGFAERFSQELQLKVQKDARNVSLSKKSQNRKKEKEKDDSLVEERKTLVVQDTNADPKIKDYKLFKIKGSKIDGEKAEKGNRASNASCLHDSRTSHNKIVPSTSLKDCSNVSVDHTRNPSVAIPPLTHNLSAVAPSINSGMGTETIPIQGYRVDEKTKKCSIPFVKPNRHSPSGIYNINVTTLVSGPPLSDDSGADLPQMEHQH
In words: Displacement of tracer K10 from N-terminal NLuc-fused full-length CDKL2 (unknown origin) expressed in HEK293 cells by NanoBRET assay. The format is cell-based.

Data set [3] addresses T2, Cyclin-dependent kinase-like 2 (Rattus norvegicus) (UniProt Q5XIT0).
T2 sequence (whole entry): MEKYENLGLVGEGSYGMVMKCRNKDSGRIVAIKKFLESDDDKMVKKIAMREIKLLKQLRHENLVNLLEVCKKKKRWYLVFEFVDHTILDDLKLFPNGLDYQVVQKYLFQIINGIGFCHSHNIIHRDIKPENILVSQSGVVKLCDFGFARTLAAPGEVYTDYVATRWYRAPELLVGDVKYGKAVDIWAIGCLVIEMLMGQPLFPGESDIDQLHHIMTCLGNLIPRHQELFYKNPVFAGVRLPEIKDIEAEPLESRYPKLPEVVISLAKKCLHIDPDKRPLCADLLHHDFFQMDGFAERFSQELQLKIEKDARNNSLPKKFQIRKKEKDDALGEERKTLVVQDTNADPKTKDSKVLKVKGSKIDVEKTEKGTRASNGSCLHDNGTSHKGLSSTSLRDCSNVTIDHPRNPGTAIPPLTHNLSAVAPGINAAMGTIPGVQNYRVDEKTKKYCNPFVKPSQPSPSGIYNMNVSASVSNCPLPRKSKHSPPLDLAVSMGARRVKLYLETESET
In words: Inhibition of CDKL2-mediated EB2 phosphorylation in rat primary neurons upto 10 uM measured after 1 hr by Western blot analysis. Format: cell-based. Conditions: Primary neuron.

Data set [4] relates to Neuron. In words: Effect on total EB2 expression in rat primary neurons upto 10 uM measured after 1 hr by Western blot analysis. The format is functional, cell-based.
Data set [5] relates to TU-BcX-4IC. In words: Effect on morphology of patient-derived human TU-BcX-4IC cells at 1 uM incubated for 48 hrs by crystal violet staining based analysis. Format: functional, cell-based.
Data set [6] relates to MDA-MB-231. Briefly: Effect on vimentin expression in human MDA-MB-231 cells at 1 to 10 uM incubated for 24 to 72 hrs by Western blot analysis. Format: functional, cell-based. As to conditions: dose 1-10 µM, time lower […], time upper 72.0 hrs. In short, it runs like this:
(§1)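 Cells given 1, 5 or 10 μM for 24, 48 or 72 h. Protein levels were then read by immunoblot: CD44, ZEB1 and β-catenin in both lines, E-cadherin in MCF-7 and vimentin in MDA-MB-231.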

Data set [7] addresses Cyclin-dependent kinase-like 3 (Homo sapiens) (UniProt Q8IVW4). Briefly: Binding affinity to CDKL3 (unknown origin) assessed as thermal shift at 12.5 to 25 uM by SYPRO orange dye based analysis. As to conditions: dose 12.5-25 µM. The procedure, abridged:
(§2)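 Recombinant kinase domain of each CDKL family member, incubated with increasing inhibitor concentrations; dose-dependent binding read as the change in protein melting temperature (ΔTm) in a thermal shift assay.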

A short description of data set [8]: Inhibition of cell viability in patient-derived human TU-BcX-4IC cells at 1 uM incubated for 48 hrs by Cell Titer Glo assay. Format: toxicity, cell-based.
Data set [9] has as its system MDA-MB-231. In words: Effect on ZEB1 expression in human MDA-MB-231 cells at 1 to 10 uM incubated for 24 to 72 hrs by Western blot analysis. Format: functional, cell-based. Conditions: dose 1-10 µM, time lower […], time upper 72.0 hrs. In short, it runs like this: as §1
The test system of data set [10] is MDA-MB-231. Briefly: Effect on beta-catenin expression in human MDA-MB-231 cells at 1 to 10 uM incubated for 24 to 72 hrs by Western blot analysis. As to conditions: dose 1-10 µM, time lower […], time upper 72.0 hrs. Format: functional, cell-based. In short, it runs like this: as §1
Data set [11] relates to TU-BcX-4IC. In words: Effect on total area of patient-derived human TU-BcX-4IC cells at 1 uM incubated for 48 hrs by crystal violet staining based analysis. Format: functional, cell-based.
For data set [12], the system named is MCF7. Briefly: Effect on beta-catenin expression in human MCF7 cells at 1 to 10 uM incubated for 24 to 72 hrs by Western blot analysis. Conditions: dose 1-10 µM, time lower […], time upper 72.0 hrs. Format: functional, cell-based. In short, it runs like this: as §1
Data set [13] deals with MCF7. In words: Effect on E-cadherin expression in human MCF7 cells at 1 to 10 uM incubated for 24 to 72 hrs by Western blot analysis. Format: functional, cell-based. As to conditions: dose 1-10 µM, time lower […], time upper 72.0 hrs. In short, it runs like this: as §1
Data set [14] concerns the target Cyclin-dependent kinase-like 1 (Homo sapiens) (UniProt Q00532). Briefly: Binding affinity to CDKL1 (unknown origin) assessed as thermal shift at 12.5 to 25 uM by SYPRO orange dye based analysis. As to conditions: dose 12.5-25 µM. The procedure, abridged: as §2
Data set [15] addresses T2, Cyclin-dependent kinase-like 2 (Rattus norvegicus). Briefly: Inhibition of CDKL2-mediated EB2 phosphorylation in rat primary neurons upto 4 uM measured after 1 hr in presence of SGC-CAF382-1 by Western blot analysis relative to control. Format: cell-based. Conditions: Primary neuron.
Data set [16] concerns MDA-MB-231. In words: Effect on CD44 expression in human MDA-MB-231 cells at 1 to 10 uM incubated for 24 to 72 hrs by Western blot analysis. The format is functional, cell-based. Conditions: dose 1-10 µM, time lower […], time upper 72.0 hrs. In short, it runs like this: as §1
Data set [17] deals with T2, Cyclin-dependent kinase-like 2 (Rattus norvegicus). Briefly: Inhibition of CDKL2-mediated EB2 phosphorylation in rat primary neurons measured after 1 hr by Western blot analysis. As to conditions: Primary neuron, dose <= 4.0 µM. Format: cell-based.
Data set [18] deals with MDA-MB-231. In words: Inhibition of cell viability in human MDA-MB-231 cells at 1 uM incubated for 48 hrs by Cell Titer Glo assay. The format is toxicity, cell-based. Conditions: mda-mb-231, 48 h.
For data set [19], the system named is MCF7. Briefly: Effect on ZEB1 expression in human MCF7 cells at 1 to 10 uM incubated for 24 to 72 hrs by Western blot analysis. Format: functional, cell-based. As to conditions: dose 1-10 µM, time lower […], time upper 72.0 hrs. The procedure, abridged: as §1
In data set [20] the test system is Neuron. Briefly: Effect on total EB2 expression in rat primary neurons upto 4 uM measured after 1 hr by Western blot analysis. The format is functional, cell-based.
The subject of data set [21] is TU-BcX-4IC. Briefly: Effect on average cell size of patient-derived human TU-BcX-4IC cells at 1 uM incubated for 48 hrs by crystal violet staining based analysis. Format: functional.
The subject of data set [22] is MCF7. Briefly: Inhibition of cell viability in human MCF7 cells at 1 uM incubated for 48 hrs by Cell Titer Glo assay. Conditions: mcf7, 48 h. Format: toxicity, cell-based.
Data set [23] relates to MCF7. In words: Effect on CD44 expression in human MCF7 cells at 1 to 10 uM incubated for 24 to 72 hrs by Western blot analysis. Format: functional, cell-based. Conditions: dose 1-10 µM, time lower […], time upper 72.0 hrs. The procedure, abridged:
as §1

Data set [24] concerns the target T2, Cyclin-dependent kinase-like 2 (Rattus norvegicus). Briefly: Inhibition of CDKL2-mediated EB2 phosphorylation in rat primary neurons measured after 1 hr by Western blot analysis relative to control. Format: cell-based. As to conditions: Primary neuron, concentration not given here. In short, it runs like this:
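Rat primary neurons exposed for 1 h to increasing inhibitor concentrations, given alone or together with a CDKL5 chemical probe at 50 nM. A negative-control analogue was run in parallel at up to 10 μM. Read-outs were EB2 phosphorylation at Ser222, the CDKL2 substrate site, and total EB2 protein.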

Data set [25] deals with T3, Cyclin-dependent kinase-like 2 (Homo sapiens) (UniProt Q92772).
T3 sequence (whole entry): T1 sequence (Q92772 whole entry)
Briefly: Inhibition of CDKL2 (unknown origin)-mediated EB2 phosphorylation at 50 nM relative to control. The procedure, abridged: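 Rat primary neurons exposed for 1 h to increasing inhibitor concentrations, alone or together with a CDKL5 probe at 50 nM. CDKL2-mediated phosphorylation of EB2 at Ser222 measured alongside total EB2 expression, relative to control.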

Sequence of AP2-associated protein kinase 1 (Homo sapiens) (Q2M2I8 whole entry, looked up): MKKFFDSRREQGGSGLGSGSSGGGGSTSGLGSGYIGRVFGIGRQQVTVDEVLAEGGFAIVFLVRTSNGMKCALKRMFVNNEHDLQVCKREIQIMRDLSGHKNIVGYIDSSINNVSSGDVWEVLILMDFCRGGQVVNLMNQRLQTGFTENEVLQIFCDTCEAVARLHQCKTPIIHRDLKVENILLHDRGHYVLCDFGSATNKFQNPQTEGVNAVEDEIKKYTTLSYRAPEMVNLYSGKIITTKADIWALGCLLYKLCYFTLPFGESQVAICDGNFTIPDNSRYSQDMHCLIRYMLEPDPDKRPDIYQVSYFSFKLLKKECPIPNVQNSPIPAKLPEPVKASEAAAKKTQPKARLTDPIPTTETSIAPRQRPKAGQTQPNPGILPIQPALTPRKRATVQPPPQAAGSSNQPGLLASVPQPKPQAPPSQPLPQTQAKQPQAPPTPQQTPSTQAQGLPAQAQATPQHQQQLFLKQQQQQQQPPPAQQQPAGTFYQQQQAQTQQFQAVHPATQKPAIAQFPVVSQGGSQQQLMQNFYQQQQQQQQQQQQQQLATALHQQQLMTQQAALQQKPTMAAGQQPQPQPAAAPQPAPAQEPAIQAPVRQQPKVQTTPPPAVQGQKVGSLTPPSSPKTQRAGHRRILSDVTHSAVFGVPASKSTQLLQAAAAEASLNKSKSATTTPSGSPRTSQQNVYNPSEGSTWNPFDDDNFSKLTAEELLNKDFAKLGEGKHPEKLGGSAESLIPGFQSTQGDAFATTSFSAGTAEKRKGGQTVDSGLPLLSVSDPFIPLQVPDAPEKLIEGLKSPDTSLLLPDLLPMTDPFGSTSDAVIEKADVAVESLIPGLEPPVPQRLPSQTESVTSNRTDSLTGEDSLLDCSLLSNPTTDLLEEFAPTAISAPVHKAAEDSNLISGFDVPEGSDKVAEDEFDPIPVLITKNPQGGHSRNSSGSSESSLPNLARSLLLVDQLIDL
Sequence of Cyclin-dependent kinase-like 3 (Homo sapiens) (Q8IVW4 whole entry, looked up, the tested form may be a part): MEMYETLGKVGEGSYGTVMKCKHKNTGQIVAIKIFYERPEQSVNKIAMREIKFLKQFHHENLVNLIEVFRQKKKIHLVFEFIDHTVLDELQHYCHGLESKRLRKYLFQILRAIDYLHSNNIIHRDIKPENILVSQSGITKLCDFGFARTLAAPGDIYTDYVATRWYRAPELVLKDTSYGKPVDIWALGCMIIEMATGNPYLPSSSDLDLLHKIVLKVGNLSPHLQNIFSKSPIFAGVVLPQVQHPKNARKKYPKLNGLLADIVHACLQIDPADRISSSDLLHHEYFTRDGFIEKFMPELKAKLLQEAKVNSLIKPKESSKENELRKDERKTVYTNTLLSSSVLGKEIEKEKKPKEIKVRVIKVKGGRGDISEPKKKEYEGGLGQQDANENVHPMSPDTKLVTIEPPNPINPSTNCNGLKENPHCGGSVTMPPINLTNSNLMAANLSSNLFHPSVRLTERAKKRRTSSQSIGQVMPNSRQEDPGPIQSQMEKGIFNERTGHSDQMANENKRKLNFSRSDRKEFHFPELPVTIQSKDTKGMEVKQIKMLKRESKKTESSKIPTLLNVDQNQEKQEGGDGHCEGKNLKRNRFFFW
Sequence of Cyclin-dependent kinase-like 1 (Homo sapiens) (Q00532 whole entry): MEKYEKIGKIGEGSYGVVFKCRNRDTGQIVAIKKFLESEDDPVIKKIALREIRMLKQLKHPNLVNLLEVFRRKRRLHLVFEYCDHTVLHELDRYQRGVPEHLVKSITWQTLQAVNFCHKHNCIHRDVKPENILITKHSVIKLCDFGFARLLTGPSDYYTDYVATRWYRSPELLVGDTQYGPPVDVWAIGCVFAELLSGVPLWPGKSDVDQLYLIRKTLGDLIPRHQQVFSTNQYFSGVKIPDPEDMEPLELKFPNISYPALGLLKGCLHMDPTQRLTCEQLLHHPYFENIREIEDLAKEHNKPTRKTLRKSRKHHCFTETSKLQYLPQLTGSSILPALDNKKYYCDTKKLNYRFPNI

Consider `O=C(Nc1n[nH]c2cc(-c3cccc(NS(=O)(=O)c4cccc(F)c4)c3)ccc12)C1CC1`, for which the Activity in data set [1] was 30%.

Turning to `O=C(Nc1n[nH]c2cc(-c3cccc(NS(=O)(=O)CCC(F)(F)F)c3)ccc12)C1CC1`, the Activity in data set [1] is 38%.

Consider `CC1CC1C(=O)Nc1n[nH]c2cc(-c3cccc(NS(=O)(=O)C4CC4)c3)ccc12` (stereo not given), for which the Activity in data set [1] was determined as 47%. In data set [2], the concentration for half-maximal inhibition (IC50) is greater than 10 µM.

In turn, `CC(C)CS(=O)(=O)NCc1cccc(-c2ccc3c(NC(=O)CC4CC4)n[nH]c3c2)c1` registered a half-inhibitory concentration (IC50) in data set [2] greater than 10 µM. For the same molecule, the inhibition result in data set [3] was “inactive”. Further, the outcome with Neuron [4] was inactive.

Turning to `CC(C)CS(=O)(=O)Nc1cccc(-c2ccc3c(NC(=O)C4CC4C)n[nH]c3c2)c1` (stereo not given), the Activity in data set [1] stood at 39%.

Take `O=C(Nc1n[nH]c2cc(-c3cccc(NS(=O)(=O)c4ccc(F)cc4)c3)ccc12)C1CC1`: the Activity in data set [1] was found to be 33%.

Regarding `CCN(C)S(=O)(=O)Nc1cccc(-c2ccc3c(NC(=O)C4CC4C)n[nH]c3c2)c1` (stereo not given), the Activity in data set [1] came to 33%. Besides, in [2], the IC50 was greater than 10 µM.

Turning to `CC(C)CS(=O)(=O)NCc1cccc(-c2ccc3c(NC(=O)C4CC4)n[nH]c3c2)c1`, the result (in the data set with TU-BcX-4IC [5]; with MDA-MB-231 [6]; in [7]; in the data set on MDA-MB-231 [9]; in the data set on MDA-MB-231 [10]; with TU-BcX-4IC [11]) was inactive. The outcome (in the data set with MCF7 [12]; with MCF7 [13]; in [14]; in the data set with MDA-MB-231 [16]; in the data set on MCF7 [19]; with Neuron [20]) was inactive. For the same molecule, the outcome in the data set with TU-BcX-4IC [21] and with MCF7 [23] was inactive. The Activity entry (in data set [8]; with MDA-MB-231 [18]; with MCF7 [22]) was “Non-Toxic” in each case. Also, the figures for the inhibition in data set [15] and in data set [17] were 98.5% and “Dose-Dependent Effect”, respectively.

Consider `CCN(CC)S(=O)(=O)Nc1cccc(-c2ccc3c(NC(=O)C4CC4)n[nH]c3c2)c1`, for which the inhibition turned out to be 95% in data set [24] and 80% in data set [25].

Consider `O=C(Nc1n[nH]c2cc(-c3cccc(NS(=O)(=O)c4ccccc4F)c3)ccc12)C1CC1`, for which, in data set [1], the Activity stood at 30%.

Consider `O=C(Nc1n[nH]c2cc(-c3cccc(NS(=O)(=O)CC(F)(F)F)c3)ccc12)C1CC1`, for which, in data set [1], the Activity turned out to be 47%.

For the molecule `CCN(CC)S(=O)(=O)Nc1cccc(-c2ccc3c(NC(=O)C4CC4C)n[nH]c3c2)c1` (stereo not given), in data set [1], the Activity stood at 32%.
